This note sets out measurements from PMC8251575 (Diabetes, Obesity & Metabolism, 2021).

Data set [1] has as its system subjects with type 2 diabetes. Description: Safety: treatment-emergent adverse events and hypoglycaemic episodes. Type of data set: in vivo, human. Particulars: during oral semaglutide treatment. Put shortly:
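This was a 12-week crossover versus placebo in adults aged 18–75 with type 2 diabetes (HbA1c 6.0%–9.0%, BMI 20–38 kg/m²), with a 5–9-week wash-out between periods. Treatment-emergent AEs and hypoglycaemic episodes were counted from first dose to end of follow-up. Hypoglycaemia was defined as plasma glucose ≤3.9 mmol/L, or >3.9 mmol/L with symptoms. The population was the safety analysis set: all subjects given at least one dose.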

Data set [2] can be described thus: Oral semaglutide pharmacokinetics in plasma. To be noted: median (min, max). Type of data set: in vivo, human. A digest of the protocol:
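Adults with type 2 diabetes on diet/exercise and/or metformin took once-daily oral tablets in a crossover trial: 3 mg weeks 0–4, 7 mg weeks 4–8, 14 mg weeks 8–12. Plasma was sampled at weeks 4, 8 and 12 after the last dose of each strength.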

Take `CC[C@H](C)[C@H](NC(=O)[C@H](Cc1ccccc1)NC(=O)[C@H](CCC(=O)O)NC(=O)[C@H](CCCCNC(=O)COCCOCCNC(=O)COCCOCCNC(=O)CC[C@H](NC(=O)CCCCCCCCCCCCCCCCC(=O)O)C(=O)O)NC(=O)[C@H](C)NC(=O)[C@H](C)NC(=O)[C@H](CCC(N)=O)NC(=O)CNC(=O)[C@H](CCC(=O)O)NC(=O)[C@H](CC(C)C)NC(=O)[C@H](Cc1ccc(O)cc1)NC(=O)[C@H](CO)NC(=O)[C@H](CO)NC(=O)[C@@H](NC(=O)[C@H](CC(=O)O)NC(=O)[C@H](CO)NC(=O)[C@@H](NC(=O)[C@H](Cc1ccccc1)NC(=O)[C@@H](NC(=O)CNC(=O)[C@H](CCC(=O)O)NC(=O)C(C)(C)NC(=O)[C@@H](N)Cc1cnc[nH]1)[C@@H](C)O)[C@@H](C)O)C(C)C)C(=O)N[C@@H](C)C(=O)N[C@@H](Cc1c[nH]c2ccccc12)C(=O)N[C@@H](CC(C)C)C(=O)N[C@H](C(=O)N[C@@H](CCCNC(=N)N)C(=O)NCC(=O)N[C@@H](CCCNC(=N)N)C(=O)NCC(=O)O)C(C)C` [Oral semaglutide]: in data set [1] (N = 15), the “Deaths, n (subjects)” value was “no deaths”. Also, the “Any AE, % of subjects” value in data set [1] (safety analysis set N = 15) was found to be 93.3%. The Semaglutide tmax in data set [2] (3 mg once daily, week 4, n = 15) turned out to be 1 h; in data set [2] (7 mg once daily, week 8, n = 13), 1 h; in data set [2] (14 mg once daily, week 12, n = 13), 1 h.
